pIC50: −log10 of the molar value.
Assays:
[1] = target: T1, Caspase-3 (Homo sapiens, UniProt P42574); experiment: Inhibition of human recombinant caspase 3 using Ac-DEVD-AMC substrate assessed as accumulation of cleaved fluorogenic product
T1 sequence (P42574 whole entry): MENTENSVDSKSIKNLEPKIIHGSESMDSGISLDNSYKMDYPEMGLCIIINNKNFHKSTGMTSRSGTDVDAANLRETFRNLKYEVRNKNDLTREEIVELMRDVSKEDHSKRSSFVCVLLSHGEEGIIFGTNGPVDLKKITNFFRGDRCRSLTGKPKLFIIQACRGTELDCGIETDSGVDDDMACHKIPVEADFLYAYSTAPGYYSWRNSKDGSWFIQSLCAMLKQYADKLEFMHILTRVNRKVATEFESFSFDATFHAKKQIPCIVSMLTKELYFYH
In short: (§1)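 Inhibitor in DMSO (1−5%) at final 500 μM down to 5 pM in tenfold steps, preincubated 10 min. Peptide-AMC substrate then added (final 10 μM) and reacted 10 min at 37 °C. Released AMC read by fluorescence, excitation 360 nm, emission 460 nm.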

[2] = target: T2, Caspase-7 (Homo sapiens, UniProt P55210); experiment: Inhibition of human recombinant caspase 7 using Ac-DEVD-AMC substrate assessed as accumulation of cleaved fluorogenic product; in short: as §1
T2 sequence (P55210 whole entry): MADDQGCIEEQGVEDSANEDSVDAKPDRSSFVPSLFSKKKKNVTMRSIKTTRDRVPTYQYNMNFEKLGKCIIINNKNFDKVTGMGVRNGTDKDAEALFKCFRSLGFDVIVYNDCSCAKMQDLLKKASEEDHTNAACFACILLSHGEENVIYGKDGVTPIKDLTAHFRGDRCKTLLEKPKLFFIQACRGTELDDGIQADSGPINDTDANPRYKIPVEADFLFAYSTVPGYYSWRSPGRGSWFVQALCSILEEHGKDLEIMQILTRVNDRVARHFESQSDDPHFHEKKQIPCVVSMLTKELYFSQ

[3] = target: T3, Caspase-1 (Homo sapiens, UniProt P29466); experiment: Inhibition of human recombinant caspase 1 using Ac-YVAD-AMC substrate assessed as accumulation of cleaved fluorogenic product; in short: as §1
T3 sequence (P29466 whole entry): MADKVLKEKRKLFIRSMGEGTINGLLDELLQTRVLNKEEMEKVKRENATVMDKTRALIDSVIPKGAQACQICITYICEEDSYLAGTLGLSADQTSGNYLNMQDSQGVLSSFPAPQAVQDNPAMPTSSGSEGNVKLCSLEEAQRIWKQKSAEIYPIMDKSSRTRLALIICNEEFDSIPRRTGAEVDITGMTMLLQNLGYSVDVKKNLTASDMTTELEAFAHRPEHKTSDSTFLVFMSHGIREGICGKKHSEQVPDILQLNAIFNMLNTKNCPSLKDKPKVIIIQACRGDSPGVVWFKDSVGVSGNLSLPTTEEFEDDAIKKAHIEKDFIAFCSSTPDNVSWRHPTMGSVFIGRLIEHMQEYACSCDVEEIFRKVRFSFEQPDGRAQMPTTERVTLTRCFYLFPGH

[4] = target: T4, Caspase-6 (Homo sapiens, UniProt P55212); experiment: Inhibition of human recombinant caspase 6 using Ac-VEID-AMC substrate assessed as accumulation of cleaved fluorogenic product; in short: as §1
T4 sequence (P55212 whole entry): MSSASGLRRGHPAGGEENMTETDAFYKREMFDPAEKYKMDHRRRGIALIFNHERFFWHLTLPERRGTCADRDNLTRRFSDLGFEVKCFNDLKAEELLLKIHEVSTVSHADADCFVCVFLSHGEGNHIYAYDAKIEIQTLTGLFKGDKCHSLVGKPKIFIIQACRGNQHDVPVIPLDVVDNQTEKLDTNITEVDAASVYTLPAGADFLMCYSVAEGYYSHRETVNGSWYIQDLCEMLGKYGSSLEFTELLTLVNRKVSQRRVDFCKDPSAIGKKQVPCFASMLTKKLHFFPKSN

Structure (SMILES) | pIC50 [1] | pIC50 [2] | pIC50 [3] | pIC50 [4]
COC[C@@H]1CCCN1S(=O)(=O)c1cc(Br)c2c(c1)C(=O)C(=O)N2CCCF | 7.09 | 7.70 | – | –
COC[C@@H]1CCCN1S(=O)(=O)c1cc(Br)c2c(c1)C(=O)C(=O)N2CCCCF | 7.50 | 8.23 | – | –
COC[C@@H]1CCCN1S(=O)(=O)c1cc(F)c2c(c1)C(=O)C(=O)N2 | < 3.30 | 5.18 | < 3.30 | < 3.30
COC[C@@H]1CCCN1S(=O)(=O)c1cc(Br)c2c(c1)C(=O)C(=O)N2CCCCO | 8.59 | 7.64 | < 3.30 | < 3.30
COC[C@@H]1CCCN1S(=O)(=O)c1cc(I)c2c(c1)C(=O)C(=O)N2C | 5.92 | 4.98 | – | –
COC[C@@H]1CCCN1S(=O)(=O)c1cc(Br)c2c(c1)C(=O)C(=O)N2C | 6.45 | 6.26 | – | –
COC[C@@H]1CCCN1S(=O)(=O)c1cc(Cl)c2c(c1)C(=O)C(=O)N2CCCCF | 8.32 | 7.25 | 5.59 | 3.30
CCCN1C(=O)C(=O)c2cc(S(=O)(=O)N3CCC[C@H]3COC)cc(Br)c21 | 7.58 | 6.80 | – | –
COC[C@@H]1CCCN1S(=O)(=O)c1ccc2c(c1)C(=O)C(=O)N2 | – | – | < 3.30 | 3.30
CCCCN1C(=O)C(=O)c2cc(S(=O)(=O)N3CCC[C@H]3COC)cc(Cl)c21 | 7.24 | 6.58 | 3.30 | 3.30
COC[C@@H]1CCCN1S(=O)(=O)c1cc(Br)c2c(c1)C(=O)C(=O)N2 | < 3.30 | < 3.30 | – | –
CCN1C(=O)C(=O)c2cc(S(=O)(=O)N3CCC[C@H]3COC)cc(I)c21 | 6.68 | 7.70 | – | –
CCCN1C(=O)C(=O)c2cc(S(=O)(=O)N3CCC[C@H]3COC)cc(I)c21 | 6.91 | 7.37 | – | –
COC[C@@H]1CCCN1S(=O)(=O)c1cc(F)c2c(c1)C(=O)C(=O)N2CCCCF | 7.39 | 7.41 | 5.13 | 4.89
COC[C@@H]1CCCN1S(=O)(=O)c1cc(I)c2c(c1)C(=O)C(=O)N2CCCCO | 7.48 | 6.55 | 3.30 | 3.30
COC[C@@H]1CCCN1S(=O)(=O)c1cc(I)c2c(c1)C(=O)C(=O)N2CCCF | 7.70 | – | < 3.30 | 4.55
CCCCN1C(=O)C(=O)c2cc(S(=O)(=O)N3CCC[C@H]3COC)cc(I)c21 | 7.76 | 6.04 | < 3.30 | < 3.30
CCN1C(=O)C(=O)c2cc(S(=O)(=O)N3CCC[C@H]3COC)cc(Br)c21 | 6.88 | – | – | –
CCCCN1C(=O)C(=O)c2cc(S(=O)(=O)N3CCC[C@H]3COC)cc(F)c21 | 8.54 | 8.01 | 5.00 | 4.10
COC[C@@H]1CCCN1S(=O)(=O)c1cc(I)c2c(c1)C(=O)C(=O)N2 | < 3.30 | < 3.30 | – | –
COC[C@@H]1CCCN1S(=O)(=O)c1cc(Cl)c2c(c1)C(=O)C(=O)N2 | < 3.30 | < 3.30 | 3.30 | < 3.30
COC[C@@H]1CCCN1S(=O)(=O)c1cc(I)c2c(c1)C(=O)C(=O)N2CCCCF | 7.29 | 7.17 | 3.30 | 3.30
CCCCN1C(=O)C(=O)c2cc(S(=O)(=O)N3CCC[C@H]3COC)cc(Br)c21 | 7.33 | 8.48 | – | –
